The source made the active and inactive calls. The rule behind the calls is not given here.
Columns and labels:
[1] = target: T1, VP1 capsid protein (Human rhinovirus sp.) (UniProt Q7T664); test: Inhibition of Rhinovirus B14 capsid infected in human HeLa Rh cells assessed as number of wells with full cytopathic effect at 2 times EC50 concentration after 4th passage measured after 3 days by MTS assay relative to control; format: cell-based; parameters: scale not given: the % may be the effect or the level left
T1 sequence (whole entry): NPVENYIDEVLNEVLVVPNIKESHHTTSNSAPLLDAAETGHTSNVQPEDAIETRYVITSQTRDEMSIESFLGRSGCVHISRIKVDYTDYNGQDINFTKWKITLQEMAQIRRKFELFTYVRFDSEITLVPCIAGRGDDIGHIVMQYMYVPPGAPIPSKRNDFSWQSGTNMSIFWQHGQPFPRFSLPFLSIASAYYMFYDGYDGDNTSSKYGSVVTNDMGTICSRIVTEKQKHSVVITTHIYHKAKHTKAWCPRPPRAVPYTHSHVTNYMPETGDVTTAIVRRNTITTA
Summary of the method: (§1)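 Confluent HeLa cells were infected with wild-type RV-B14 with compound present at 1x, 2x or 4x in vitro EC₅₀, n=4 wells. Supernatant was diluted 1:10 onto fresh HeLa cells with compound, for four passages. Value is percentage of wells with full CPE.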

[2] = target: T1, VP1 capsid protein (Human rhinovirus sp.); test: Inhibition of Rhinovirus B14 capsid infected in human HeLa Rh cells assessed as number of wells with full cytopathic effect at EC50 concentration after 1st passage measured after 3 days by MTS assay relative to control; format: cell-based; parameters: scale not given: the % may be the effect or the level left; summary of the method: as §1
[3] = target: T1, VP1 capsid protein (Human rhinovirus sp.); test: Inhibition of Rhinovirus B14 capsid infected in human HeLa Rh cells assessed as number of wells with full cytopathic effect at EC50 concentration after 3rd passage measured after 3 days by MTS assay relative to control; format: cell-based; parameters: scale not given: the % may be the effect or the level left; summary of the method: as §1
rhinovirus B14 [4] = test: Inhibition of Rhinovirus B14 capsid infected in human HeLa Rh cells assessed as number of wells with full cytopathic effect at 4 times EC50 concentration after 2nd passage measured after 3 days by MTS assay relative to control; format: functional; parameters: scale not given: the % may be the effect or the level left; summary of the method: as §1
[5] = target: T1, VP1 capsid protein (Human rhinovirus sp.); test: Inhibition of Rhinovirus B14 capsid infected in human HeLa Rh cells assessed as number of wells with full cytopathic effect at 2 times EC50 concentration after 2nd passage measured after 3 days by MTS assay relative to control; format: cell-based; parameters: scale not given: the % may be the effect or the level left; summary of the method: as §1
[6] = target: T1, VP1 capsid protein (Human rhinovirus sp.); test: Inhibition of Rhinovirus B14 capsid infected in human HeLa Rh cells assessed as number of wells with full cytopathic effect at 4 times EC50 concentration after 4th passage measured after 3 days by MTS assay relative to control; format: cell-based; parameters: scale not given: the % may be the effect or the level left; summary of the method: as §1
[7] = target: T1, VP1 capsid protein (Human rhinovirus sp.); test: Inhibition of Rhinovirus B14 capsid infected in human HeLa Rh cells assessed as reduction in viral replication at 1 uM administered 2 hrs before infection measured after 8 hrs post infection by RT-qPCR analysis; format: cell-based
Summary of the method: (§2)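 HeLa Rh cells adhered overnight, then given 1 µM compound 2 h before, at, or 2, 4 or 6 h after RV-B14 infection. Untreated infected cells served as controls. Cells lysed at 8 h post-infection, DNases heat-inactivated at 75 °C for 15 min. Intracellular viral RNA measured by SYBR one-step qRT-PCR against a gBlock standard series, reported as genome equivalents per sample.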

[8] = target: T1, VP1 capsid protein (Human rhinovirus sp.); test: Inhibition of Rhinovirus B14 capsid infected in human HeLa Rh cells assessed as number of wells with full cytopathic effect at 2 times EC50 concentration after 3rd passage measured after 3 days by MTS assay relative to control; format: cell-based; parameters: scale not given: the % may be the effect or the level left; summary of the method: as §1
[9] = target: T1, VP1 capsid protein (Human rhinovirus sp.); test: Inhibition of Rhinovirus B14 capsid infected in human HeLa Rh cells assessed as number of wells with full cytopathic effect at EC50 concentration after 2nd passage measured after 3 days by MTS assay relative to control; format: cell-based; parameters: scale not given: the % may be the effect or the level left; summary of the method: as §1
[10] = Cytotoxicity against human HeLa Rh cells assessed as reduction in cell viability after 3 days by MTS assay; format: cell-based
rhinovirus B14 [11] = test: Antiviral activity against Rhinovirus B14 infected in human HeLa Rh cells assessed as reduction in viral replication at 1 uM administered at >= 2 hrs post infection measured after 8 hrs post infection by RT-qPCR analysis; format: functional, organism-based; summary of the method: as §2
[12] = target: T1, VP1 capsid protein (Human rhinovirus sp.); test: Inhibition of Rhinovirus B14 capsid infected in human HeLa Rh cells assessed as number of wells with full cytopathic effect at 4 times EC50 concentration after 3rd passage measured after 3 days by MTS assay relative to control; format: cell-based; parameters: scale not given: the % may be the effect or the level left; summary of the method: as §1
[13] = Selectivity index, ratio of CC50 for human HeLa Rh cells to EC50 for Rhinovirus B14 capsid infected in human HeLa Rh cells; format: toxicity, cell-based; settings: read-out: Ratio CC50/EC50
Summary of the method: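 SI = CC₅₀/EC₅₀ for RV-B14 in HeLa Rh cells, both from the same 3-day 35 °C MTS CPE assay. CC₅₀ was obtained by light-microscope scoring of compound-treated uninfected cells, and EC₅₀ from MTS dose-response. Both values were derived by logarithmic interpolation and reported as median ± median absolute deviation.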

[14] = target: T1, VP1 capsid protein (Human rhinovirus sp.); test: Inhibition of Rhinovirus B14 capsid infected in human HeLa Rh cells assessed as number of wells with full cytopathic effect at 2 times EC50 concentration after 1st passage measured after 3 days by MTS assay relative to control; format: cell-based; parameters: scale not given: the % may be the effect or the level left; summary of the method: as §1
[15] = target: T1, VP1 capsid protein (Human rhinovirus sp.); test: Inhibition of Rhinovirus B14 capsid infected in human HeLa Rh cells assessed as number of wells with full cytopathic effect at 4 times EC50 concentration after 1st passage measured after 3 days by MTS assay relative to control; format: cell-based; parameters: scale not given: the % may be the effect or the level left; summary of the method: as §1
rhinovirus B14 [16] = test: Antiviral activity against Rhinovirus B14 infected in human HeLa Rh cells assessed as reduction in viral replication at 1 uM administered at the time of infection measured after 8 hrs post infection by RT-qPCR analysis; format: functional, organism-based; summary of the method: as §2
[17] = target: T1, VP1 capsid protein (Human rhinovirus sp.); test: Inhibition of Rhinovirus B14 capsid infected in human HeLa Rh cells assessed as number of wells with full cytopathic effect at EC50 concentration after 4th passage measured after 3 days by MTS assay relative to control; format: cell-based; parameters: scale not given: the % may be the effect or the level left; summary of the method: as §1
CHO-K1 [18] = test: Genotoxicity in CHOK1 cells assessed as increase in micronucleated cell rates at 1 to 100 uM after 3 hrs in absence of Sprague-Dawley rat S9 fraction and presence of cytokinesis blocking agent cytochalasin B by Giemsa-staining based assay; format: toxicity, Cricetulus griseus; settings: chinese hamster, cho-k1, 3 h
Summary of the method: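 CHO-K1 cells were seeded at 100,000 cells/ml and pre-incubated 24 h, then exposed in duplicate to compound (1–100 μM) for 3 h at 37 °C without S9. Controls were medium, 1% DMSO and mitomycin C 0.6 µg/ml. Cells then had 21 h in 3 µg/ml cytochalasin B, followed by methanol fixation and 10% Giemsa. Micronuclei were counted in 1000 binucleated cells per well, restricted to doses with CI% decrease <55 ± 5%, and compared by χ² test.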

CHO-K1 [19] = test: Genotoxicity in CHOK1 cells assessed as increase in micronucleated cell rates at 1 to 100 uM after 3 hrs in presence of Sprague-Dawley rat S9 fraction and cytokinesis blocking agent cytochalasin B by Giemsa-staining based assay; format: toxicity, Cricetulus griseus; settings: chinese hamster, s9, 3 h
Summary of the method: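 CHO-K1 cells were seeded at 100,000 cells/ml and pre-incubated 24 h. S9 mix from Aroclor 1254-treated male Sprague-Dawley rat liver (1% S9, 0.5 mM G6P, 0.4 mM NADP) was added at 10%, and compound (1–100 μM) was given in duplicate for 3 h at 37 °C. Controls were medium, 1% DMSO and benzo-a-pyrene 5 µg/ml. Cells then had 21 h in 3 µg/ml cytochalasin B and Giemsa staining. Micronuclei were counted in 1000 binucleated cells per well at doses with CI% decrease <55 ± 5%, and compared by χ² test.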

[20] = target: T1, VP1 capsid protein (Human rhinovirus sp.); test: Inhibition of capsid of VP1 A150V mutant harboring Rhinovirus B14 assessed as reduction of virus induced cytopathic effect at 4 times EC50 concentration after 4th passage measured after 3 days by MTS assay
[21] = target: T1, VP1 capsid protein (Human rhinovirus sp.); test: Inhibition of capsid of VP1 C199W mutant harboring Rhinovirus B14 assessed as reduction of virus induced cytopathic effect at 1 times EC50 concentration after 4th passage measured after 3 days by MTS assay
[22] = target: T1, VP1 capsid protein (Human rhinovirus sp.); test: Inhibition of capsid of VP1 N105S mutant harboring Rhinovirus B14 assessed as reduction of virus induced cytopathic effect at 2 times EC50 concentration after 4th passage measured after 3 days by MTS assay

Cc1cc(CCCOc2c(C)cc(-c3noc(C(F)(F)F)n3)cc2C)on1 [PLECONARIL]
Activity [1]: 100%
Activity [2]: 0%
Activity [3]: 100%
Activity (rhinovirus B14 [4]): 0%
Activity [5]: 0%
Activity [6]: 25%
inhibition [7]: Active
Activity [8]: 100%
Activity [9]: 100%
CC50 at 72 h [10]: > 131 µM
Activity (rhinovirus B14 [11]): inactive
Activity [12]: 25%
selectivity ratio [13]: > 4040
Activity [14]: 0%
Activity [15]: 0%
Activity (rhinovirus B14 [16]): Active
Activity [17]: 100%

Cn1nc(C(F)(F)F)cc1-c1ccc(CC(O)c2ccc(-n3cccn3)cc2)c([N+](=O)[O-])c1 (racemic)
CC50 at 72 h [10]: 14 µM
selectivity ratio [13]: 29

O=[N+]([O-])c1cc(Br)ccc1CC(O)c1ccc(-n2cncn2)cc1 (racemic)
CC50 at 72 h [10]: 39 µM
selectivity ratio [13]: 156

Cn1cc(-c2ccc(C[C@@H](O)c3ccc(-n4cncn4)cc3)c([N+](=O)[O-])c2)cn1
CC50 at 72 h [10]: > 342 µM

O=[N+]([O-])c1cc(-c2ccco2)ccc1CC(O)c1ccc(-c2ccncc2)cc1 (racemic)
CC50 at 72 h [10]: > 86 µM
selectivity ratio [13]: > 72

COC(=O)c1ccc(CC(O)c2ccc(-c3ccncc3)cc2)c([N+](=O)[O-])c1 (racemic)
CC50 at 72 h [10]: > 264 µM
selectivity ratio [13]: > 41

Cn1nc(C(F)(F)F)cc1-c1ccc(CC(O)c2ccc(-c3ccncc3)cc2)c([N+](=O)[O-])c1 (racemic)
CC50 at 72 h [10]: > 100 µM
selectivity ratio [13]: > 100

O=[N+]([O-])c1cc(-c2cncs2)ccc1CC(O)c1ccc(-n2cncn2)cc1 (racemic)
CC50 at 72 h [10]: 44 µM
selectivity ratio [13]: 110

Cc1noc(C)c1-c1ccc(CC(O)c2ccc(-n3cncn3)cc2)c([N+](=O)[O-])c1 (racemic)
CC50 at 72 h [10]: > 256 µM

Cn1cc(-c2ccc(C[C@H](O)c3ccc(-n4cccn4)cc3)c([N+](=O)[O-])c2)cn1
Activity (CHO-K1 [18]): Non-Toxic
inhibition [7]: Active
CC50 at 72 h [10]: > 342 µM
Activity (rhinovirus B14 [11]): inactive
selectivity ratio [13]: > 9770
Activity (CHO-K1 [19]): Non-Toxic
Activity (rhinovirus B14 [16]): Active

O=[N+]([O-])c1cc(Br)ccc1CC(O)c1ccc(-n2cccn2)cc1 (racemic)
CC50 at 72 h [10]: 22.5 µM
selectivity ratio [13]: 90

Cn1nc(C(F)(F)F)cc1-c1ccc(CC(O)c2ccc(-n3cncn3)cc2)c([N+](=O)[O-])c1 (racemic)
CC50 at 72 h [10]: 21 µM

O=[N+]([O-])c1cc(F)ccc1CC(O)c1ccc(-n2cccn2)cc1 (racemic)
CC50 at 72 h [10]: > 100 µM
selectivity ratio [13]: > 12

O=[N+]([O-])c1cc(Br)ccc1CC(O)c1ccc(-c2ccncc2)cc1 (racemic)
CC50 at 72 h [10]: > 250 µM
selectivity ratio [13]: > 424

Cc1noc(C)c1-c1ccc(CC(O)c2ccc(-n3cccn3)cc2)c([N+](=O)[O-])c1 (racemic)
CC50 at 72 h [10]: 14 µM

Cn1cc(-c2ccc(CC(O)c3ccc(-n4cncn4)cc3)c([N+](=O)[O-])c2)cn1 (racemic)
Activity [1]: 50%
inhibition [20]: inactive
Activity [2]: 0%
inhibition [21]: Active
Activity [3]: 75%
Activity (rhinovirus B14 [4]): 0%
Activity [5]: 0%
inhibition [22]: Active
Activity [6]: 0%
inhibition [7]: Active
Activity [8]: 25%
Activity [9]: 50%
CC50 at 72 h [10]: 256 to 699 µM
Activity (rhinovirus B14 [11]): inactive
Activity [12]: 0%
selectivity ratio [13]: 1420 to 3880
Activity [14]: 0%
Activity [15]: 0%
Activity (rhinovirus B14 [16]): Active
Activity [17]: 100%

Cn1cc(-c2ccc(C[C@@H](O)c3ccc(-n4cccn4)cc3)c([N+](=O)[O-])c2)cn1
CC50 at 72 h [10]: > 342 µM
selectivity ratio [13]: > 136

O=[N+]([O-])c1cc(Cl)ccc1CC(O)c1ccc(-n2cccn2)cc1 (racemic)
CC50 at 72 h [10]: > 100 µM
selectivity ratio [13]: > 781

Cn1cc(-c2ccc(C[C@H](O)c3ccc(-n4cncn4)cc3)c([N+](=O)[O-])c2)cn1
Activity (CHO-K1 [18]): Non-Toxic
inhibition [7]: Active
CC50 at 72 h [10]: > 342 µM
Activity (rhinovirus B14 [11]): inactive
selectivity ratio [13]: > 5700
Activity (CHO-K1 [19]): Non-Toxic
Activity (rhinovirus B14 [16]): Active

O=[N+]([O-])c1cc(-c2cccs2)ccc1CC(O)c1ccc(-c2ccncc2)cc1 (racemic)
CC50 at 72 h [10]: > 248 µM
selectivity ratio [13]: > 191
